Most compounds without a hit are left out; they make up all but 29% or so of the library.
CYP2C19 activ – human CYP2C19 activators, primary screen, biochemical, luminescence | 96,000 tested, under 10 active | recombinant CYP2C19, luciferin-H EGE luminescence; active compounds read high; 0 = fully inhibited enzyme, 1 = untreated enzyme | activation factor at 5 µM;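 active means activation factor of at least 2 at 5 µM in the primary screen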;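 further: 0 = wells with 2.5 mM tranylcypromine and 1 = vehicle-only wells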
Target sequence (P33261 whole entry, looked up): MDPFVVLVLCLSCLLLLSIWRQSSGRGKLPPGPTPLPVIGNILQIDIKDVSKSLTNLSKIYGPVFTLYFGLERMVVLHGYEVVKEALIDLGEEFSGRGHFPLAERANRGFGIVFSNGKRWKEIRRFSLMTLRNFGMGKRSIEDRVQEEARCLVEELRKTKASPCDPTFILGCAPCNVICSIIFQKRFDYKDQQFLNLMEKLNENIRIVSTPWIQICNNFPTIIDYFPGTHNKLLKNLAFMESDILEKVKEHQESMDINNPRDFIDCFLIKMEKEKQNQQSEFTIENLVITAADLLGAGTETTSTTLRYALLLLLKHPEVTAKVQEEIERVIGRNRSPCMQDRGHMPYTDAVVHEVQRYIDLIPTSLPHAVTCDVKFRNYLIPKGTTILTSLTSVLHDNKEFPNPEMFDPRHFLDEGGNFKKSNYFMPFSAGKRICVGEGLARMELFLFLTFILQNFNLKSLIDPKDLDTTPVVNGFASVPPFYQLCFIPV
CYP2C9 activ – human CYP2C9 activators, primary screen, biochemical, luminescence; activation factor at 5 µM; actives 1.4% (n = 96,000); recombinant CYP2C9, luciferin-H conversion; active compounds read high; factor 1 = untreated enzyme, 0 = blocked; Cytochrome P450 2C9 (Homo sapiens), P11712;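 active means activation factor of 2 or more for CYP2C9 at a 5 µM dose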;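 further: 0 = sulfaphenazole-blocked wells and 1 = vehicle-only wells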
CYP2C19 inh – blockers of cytochrome P450 2C19 activity – biochemical, luminescence, ADME assay, primary screen. actives 21% (n = 96,000). inhibition, % at 5 µM. P33261. CYP2C19 Supersomes, luciferin-H EGE luminescence, 30 min;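 active means CYP2C19 inhibition above a set limit at 5 µM in the primary screen, cut at about 50% in these data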;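 further: plate controls were negative control wells for no effect and 2.5 mM tranylcypromine positive control for full effect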
Ecoli WT expand – growth inhibitors of wild-type E. coli, primary screen, strain BW25113, expanded library, OD600; actives 0.15% (n = 98,000); growth inhibition, % at 100 µM; OD600 absorbance;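 active means growth inhibition above about 50% at one test dose, limit read from the data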;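 further: growth measured after 20 h incubation at 37 °C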
tolC growth inh – growth inhibitors of E. coli tolC mutant, primary screen, strain BW25113 ΔtolC::kan, 384-well; OD615; growth inhibition, % at 10 µM (by protocol); actives 2.2% (n = 65,000);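 active means growth inhibition at or above a cutoff equal to the mean over every tested compound plus 3 SD, cut at about 60% in these data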;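 further: growth measured after 20 h incubation at 37 °C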
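Test system: tolC-deleted E. coli BW25113 | Medium: LB with kanamycin 50 µg/mL | Compound dosing: Single concentration, 10 µM final per compound | Schedule: 37 °C, 20 h exposure | Measured by: OD at 615 nm | Evaluation: Percent growth inhibition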
CYP2C9 inh – blockers of cytochrome P450 2C9 activity – biochemical, luminescence, ADME assay, primary screen; P11712; CYP2C9 Supersomes, luciferin-H conversion; inhibition, % at 5 µM; actives 20% (n = 96,000); AID 777, 2007;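 active means blocking of liver enzyme CYP2C9 beyond about 50% at 5 µM, limit read from the data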
Active calls of the source: *; / = no result given.

SMILES | CYP2C19 activ | CYP2C9 activ | CYP2C19 inh | Ecoli WT expand | tolC growth inh | CYP2C9 inh
CCOC(=O)Cc1csc(NC(=O)CSc2nc(N)c3c(C)c(C)sc3n2)n1 | 0.8 | 0.4 | 19 | -4 | / | 59*
CC(C)n1c(N2CCN(CC(=O)Nc3ccc4c(c3)OCCO4)CC2)nc2ccccc21 | 0.4 | 0.7 | 58* | 8 | 27 | 26
Cc1nnc(SCC(=O)Nc2ccc3c(c2)COC3=O)n1-c1ccccc1 | 0.9 | 0.6 | 5 | 12 | -2 | 41
Cc1cc(C(F)(F)F)c2c(N)c(C(=O)Nc3cc(C)on3)sc2n1 | 1 | 0.9 | 4 | 2 | -11 | 11
CC1(C)NC(=O)N(CCOCCSc2ccccc2)C1=O | 0.1 | 0.6 | 86* | -1 | -5 | 39
Cc1ccc(C)c(Cn2nnc3c(=O)[nH]c(C4CCN(C(=O)c5cccs5)CC4)nc32)c1 | 0.5 | 0.1 | 51* | 2 | 64* | 88*
Cc1c(C=O)c2ccccn2c1C(=O)c1ccccc1 | 0.1 | 0.1 | 85* | 7 | / | 90*
Nc1nc(C2CC2)c(Sc2sc(N)nc2C2CC2)s1 | 0.4 | 0.5 | 62* | 22 | 42 | 48
CSc1nsc(SCCN2C(=O)c3ccccc3C2=O)n1 | 0.2 | 0.5 | 80* | -4 | 11 | 52*
COc1ccc(NC(=O)CN2CCN(S(=O)(=O)c3ccc(Cl)cc3)CC2)cc1 | 0.2 | 0.8 | 81* | 1 | 4 | 22
C=CCN1CCN(C(c2ccc(OC)c(OC)c2)c2nnnn2C(C)(C)C)CC1 (stereo unspecified) | 1 | 1 | 0 | 2 | -18 | -3
CCCC(=O)N1CCN(c2ccc(NC(=O)c3sc4ccccc4c3Cl)cc2)CC1 | 0.9 | 1 | 15 | -7 | / | -1
Cc1ccc(S(=O)(=O)/C(C#N)=C/c2c(N3CCN(C)CC3)nc3ccccn3c2=O)cc1 | 0.8 | 0.2 | 17 | 4 | 0 | 81*
N#CCCN(CCC#N)c1nncs1 | 1 | 0.9 | -5 | -2 | -5 | 6
Nc1c(C(=O)NCc2ccc(Cl)cc2)sc2nc3c(c(C(F)(F)F)c12)CCC3 | 0.8 | 0.4 | 16 | -30 | / | 61*
COc1cc([C@H]2[C@@H]3CCCC[C@]3(O)CCN2CC(=O)Nc2ccc(C)cc2)ccc1O | 0.4 | 0.3 | 63* | 0 | 13 | 74*
CCC12CC3CC(C1)CC(C(=O)Nc1nn[nH]n1)(C3)C2 | 0.9 | 1.1 | 7 | 8 | 7 | -12
COc1cccc(Cn2nnc(C(=O)NCc3ccccc3Cl)c2N)c1 | 0.8 | 2.9* | 23 | 10 | 25 | -190
O=C(O)CSc1nnc(-c2cc3ccccc3o2)n1-c1ccccc1 | 1.1 | 1.1 | -11 | 7 | 11 | -9
O=C(Nc1ccc(Cc2ccncc2)cc1)c1ccco1 | 0 | 0 | 96* | 18 | -4 | 98*
O=C(O)c1ccc(Sc2nnc(-c3cccc(Br)c3)o2)c([N+](=O)[O-])c1 | 1.3 | 0.3 | -33 | 4 | / | 66*
Cc1ccc(S(=O)(=O)Nc2ccc3c(c2)ncn3C(C)(C)C)cc1 | 0.1 | 0.2 | 92* | -4 | 17 | 80*
COc1ccc(S(=O)(=O)N2CCCCCC2)cc1C(=O)OCc1c(C)noc1C | 0.5 | 0.1 | 50* | -11 | 16 | 86*
COc1cccc(-c2nc(NCc3ccco3)c3ccccc3n2)c1O | / | / | / | / | -4 | /
Cc1cccc(-n2c(SCC(=O)Nc3ccc4c(c3)OCO4)nnc2-c2ccoc2C)c1 | 1 | 0.9 | 1 | -6 | -12 | 8
SMILES | CYP2C19 activ | CYP2C9 activ | CYP2C19 inh | Ecoli WT expand | tolC growth inh | CYP2C9 inh
CCN1CCCC1CNC(=O)Cn1cccc1C(=O)c1ccccc1C (stereo unspecified) | 0.8 | 0.9 | 21 | -4 | -9 | 15
Cc1ccccc1NC(=O)C1CC(=O)N(c2ccccc2F)C1 (stereo unspecified) | 0.8 | 1 | 24 | 5 | -14 | -4
CC(C)(Oc1ccc(Cl)cc1)C(=O)Nc1ccncc1 | 0 | 0 | 100* | 13 | / | 97*
COc1ccccc1Cn1c(-c2ccccc2OC)nc2ccccc21 | 1.3 | 1.1 | -29 | -6 | / | -6
O=C(N1CCOCC1)N1CCN(S(=O)(=O)N2CCOCC2)CC1 | 1 | 0.9 | 0 | 3 | -13 | 6
Cc1ccc(SC(c2ccc(C)cc2)C(Cn2cncn2)C(=O)c2ccccc2)cc1 (stereo unspecified) | 0.8 | 0.6 | 18 | -4 | / | 37
COc1cccc(N2C(=O)N(c3ccccc3Cl)C3CS(=O)(=O)CC32)c1 (stereo unspecified) | 0.6 | 0.7 | 44 | 4 | -20 | 26
O=C(Nc1nc2c(s1)COc1ccccc1-2)c1cccs1 | 0.6 | 0.4 | 36 | -16 | 23 | 63*
Cc1ccc2[nH]c(=O)c(-c3noc(-c4ccncc4)n3)cc2c1 | / | / | / | / | -11 | /
CCCCNC(=O)CN1C(=O)NC2(CCCc3ccccc32)C1=O (stereo unspecified) | 1.1 | 0.3 | -6 | 6 | / | 68*
Nn1c(SC/C=C/c2ccccc2)nnc1-c1cccnc1 | 1.1 | 1.2 | -12 | 5 | -15 | -19
O=C(CCn1c(=O)sc2ccccc21)NCCCn1ccnc1 | / | / | / | / | -16 | /
Cn1nc(C(F)(F)F)c(C(=O)Nc2ccc(F)cc2F)c1Sc1ccc(C(F)(F)F)cc1 | 0.3 | 0.7 | 69* | -5 | / | 34
Nc1cc(-c2ccc(Cl)cc2)nn1S(=O)(=O)c1cccc2nsnc12 | 0.1 | 0.1 | 94* | -1 | / | 86*
CC1CC(NS(=O)(=O)c2cccs2)CC(C)(C)C1 (stereo unspecified) | 0.5 | 0.6 | 53* | -1 | / | 38
CCn1c(SCC(=O)Nc2cccc(NC(=O)c3cccs3)c2)nnc1-c1ccncc1 | 0.7 | 0.3 | 31 | 4 | -3 | 72*
Cc1cccc(N(C)S(=O)(=O)c2ccc3c(c2)CCC(=O)N3)c1 | 0.7 | 0.9 | 28 | 0 | -6 | 6
CCOC(=O)CCCn1nc(C)n2c(cc3sccc32)c1=O | / | / | / | / | -2 | /
CC(C)Oc1ccc(NC(=O)Oc2ccccc2)cc1 | 0.8 | 0.8 | 23 | 5 | 8 | 17
CCOC(=O)c1c(-c2ccc(C)o2)csc1NC(=S)NC(=O)c1ccccc1Br | 0.8 | 0.3 | 25 | -31 | / | 71*
N#Cc1c(Sc2ncc(C(F)(F)F)cc2Cl)nsc1C/C=N\OCc1ccccc1Br | 0.9 | 1.1 | 10 | -14 | / | -9
CCNc1nc(N)c(C(=C(C#N)C#N)c2ccccc2)s1 | 0.9 | 0.7 | 13 | -10 | / | 31
O=C(Nc1ccc2snnc2c1)N1CCSCC1 | 0.5 | 0.9 | 48 | / | -7 | 14
COC(=O)c1ccc(CSc2nc3c(c(=O)n2-c2ccccc2)SCC3)o1 | 0.5 | 0.1 | 48 | -7 | 22 | 86*

Assay outcomes (PubChem BioAssay)
